Measured values from ChEMBL document CHEMBL3817823 (J Med Chem, 2016).
Converted amounts (≈) assume the structure as drawn. The source made the active and inactive calls. No cut-off for these calls is given here.

Assays:
[1] = Aqueous solubility of the compound; assay type: physicochemical; conditions: buffer
[2] = Oral bioavailability in rat by LC/MS/MS analysis; assay type: ADME, organism-based; conditions: in vivo
[3] = target: T1, N-lysine methyltransferase SMYD2 (Homo sapiens, UniProt Q9NRG4); experiment: Binding affinity to SMYD2 (unknown origin) assessed as change in melting point at 100 uM by thermal shift assay
T1 sequence (Q9NRG4 whole entry): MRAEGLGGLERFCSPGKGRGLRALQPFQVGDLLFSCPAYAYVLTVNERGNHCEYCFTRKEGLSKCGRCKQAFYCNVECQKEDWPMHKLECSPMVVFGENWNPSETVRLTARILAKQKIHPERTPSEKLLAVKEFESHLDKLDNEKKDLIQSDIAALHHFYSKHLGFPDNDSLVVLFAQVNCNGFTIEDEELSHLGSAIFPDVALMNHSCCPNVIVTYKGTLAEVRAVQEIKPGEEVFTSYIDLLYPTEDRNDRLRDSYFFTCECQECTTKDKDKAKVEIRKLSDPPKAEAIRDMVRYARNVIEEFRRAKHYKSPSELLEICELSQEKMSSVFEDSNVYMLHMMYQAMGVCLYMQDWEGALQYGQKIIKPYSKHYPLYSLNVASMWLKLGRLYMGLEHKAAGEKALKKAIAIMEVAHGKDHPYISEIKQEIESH

[4] = Blood clearance in rat at 0.4 mg/kg, iv bolus administration or 0.8 mg/kg, po by LC-MS/MS analysis; assay type: ADME, organism-based; conditions: whole blood
[5] = Oral bioavailability in rat at 0.8 mg/kg by LC-MS/MS analysis; assay type: ADME, organism-based; conditions: in vivo
[6] = target: Histone-lysine N-methyltransferase EHMT1 (Homo sapiens) (UniProt Q9H9B1); experiment: Inhibition of EHMT1 (unknown origin) at 1 to 50 uM by scintillation proximity assay
[7] = target: Histone-lysine N-methyltransferase PRDM9 (Homo sapiens) (UniProt Q9NQV7); experiment: Inhibition of PRDM9 (unknown origin) at 1 to 50 uM by scintillation proximity assay
Chain of Histone-lysine N-methyltransferase PRDM9 (Homo sapiens) (Q9NQV7 whole entry): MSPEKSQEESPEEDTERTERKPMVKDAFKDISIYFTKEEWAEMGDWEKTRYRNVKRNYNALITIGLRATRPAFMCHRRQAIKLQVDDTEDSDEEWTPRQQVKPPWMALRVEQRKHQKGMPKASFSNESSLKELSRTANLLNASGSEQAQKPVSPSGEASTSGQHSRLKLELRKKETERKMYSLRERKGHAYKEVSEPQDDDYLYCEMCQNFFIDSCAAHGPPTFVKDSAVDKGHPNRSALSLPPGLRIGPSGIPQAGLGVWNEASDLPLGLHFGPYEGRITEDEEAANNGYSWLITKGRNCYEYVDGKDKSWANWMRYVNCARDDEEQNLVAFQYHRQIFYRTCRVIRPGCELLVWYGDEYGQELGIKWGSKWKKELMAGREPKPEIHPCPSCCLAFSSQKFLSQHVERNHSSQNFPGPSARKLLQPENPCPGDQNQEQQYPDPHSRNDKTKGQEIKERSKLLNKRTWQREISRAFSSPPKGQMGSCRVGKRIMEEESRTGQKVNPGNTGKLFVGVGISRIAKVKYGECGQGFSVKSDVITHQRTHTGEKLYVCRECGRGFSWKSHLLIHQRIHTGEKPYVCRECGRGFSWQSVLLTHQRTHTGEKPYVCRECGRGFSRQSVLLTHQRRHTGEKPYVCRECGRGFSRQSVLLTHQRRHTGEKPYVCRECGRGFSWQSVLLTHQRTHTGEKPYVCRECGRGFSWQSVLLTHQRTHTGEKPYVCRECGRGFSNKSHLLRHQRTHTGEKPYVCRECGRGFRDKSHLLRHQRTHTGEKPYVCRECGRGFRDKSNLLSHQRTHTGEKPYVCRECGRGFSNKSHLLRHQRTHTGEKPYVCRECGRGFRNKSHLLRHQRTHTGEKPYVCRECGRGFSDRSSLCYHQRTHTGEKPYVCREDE

[8] = target: Histone-lysine N-methyltransferase SUV39H2 (Homo sapiens) (UniProt Q9H5I1); experiment: Inhibition of SUV39H2 (unknown origin) at 1 to 50 uM by scintillation proximity assay
Chain of Histone-lysine N-methyltransferase SUV39H2 (Homo sapiens) (Q9H5I1 whole entry): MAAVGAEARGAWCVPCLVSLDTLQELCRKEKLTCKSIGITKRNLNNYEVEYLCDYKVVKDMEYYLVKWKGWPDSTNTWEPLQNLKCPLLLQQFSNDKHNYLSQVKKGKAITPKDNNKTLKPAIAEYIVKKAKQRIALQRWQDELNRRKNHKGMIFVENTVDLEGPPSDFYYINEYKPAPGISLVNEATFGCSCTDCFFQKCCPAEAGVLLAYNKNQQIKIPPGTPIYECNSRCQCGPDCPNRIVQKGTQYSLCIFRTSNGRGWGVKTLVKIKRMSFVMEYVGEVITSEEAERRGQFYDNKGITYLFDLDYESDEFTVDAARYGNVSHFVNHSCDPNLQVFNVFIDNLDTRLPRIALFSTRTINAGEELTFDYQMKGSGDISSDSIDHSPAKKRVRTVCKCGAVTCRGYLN

[9] = target: Histone-lysine N-methyltransferase SETD7 (Homo sapiens) (UniProt Q8WTS6); experiment: Inhibition of SETD7 (unknown origin) at 1 to 50 uM by scintillation proximity assay
Chain of Histone-lysine N-methyltransferase SETD7 (Homo sapiens) (Q8WTS6 whole entry): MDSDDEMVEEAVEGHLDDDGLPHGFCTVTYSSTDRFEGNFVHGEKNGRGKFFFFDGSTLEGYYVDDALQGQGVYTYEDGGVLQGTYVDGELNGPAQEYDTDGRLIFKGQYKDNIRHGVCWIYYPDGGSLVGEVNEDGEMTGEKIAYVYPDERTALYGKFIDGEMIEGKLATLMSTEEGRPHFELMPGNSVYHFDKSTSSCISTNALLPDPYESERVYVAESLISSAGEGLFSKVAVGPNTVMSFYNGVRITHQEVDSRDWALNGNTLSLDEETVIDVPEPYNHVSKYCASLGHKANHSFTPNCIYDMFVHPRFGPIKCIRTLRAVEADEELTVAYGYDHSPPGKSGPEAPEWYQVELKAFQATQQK

[10] = target: Histone-lysine N-methyltransferase 2A (Homo sapiens) (UniProt Q03164); experiment: Inhibition of MLL1 (unknown origin) at 1 to 50 uM by scintillation proximity assay
[11] = target: Protein arginine N-methyltransferase 1 (Homo sapiens) (UniProt Q99873); experiment: Inhibition of PRMT1 (unknown origin) at 1 to 50 uM by scintillation proximity assay
Chain of Protein arginine N-methyltransferase 1 (Homo sapiens) (Q99873 whole entry, looked up): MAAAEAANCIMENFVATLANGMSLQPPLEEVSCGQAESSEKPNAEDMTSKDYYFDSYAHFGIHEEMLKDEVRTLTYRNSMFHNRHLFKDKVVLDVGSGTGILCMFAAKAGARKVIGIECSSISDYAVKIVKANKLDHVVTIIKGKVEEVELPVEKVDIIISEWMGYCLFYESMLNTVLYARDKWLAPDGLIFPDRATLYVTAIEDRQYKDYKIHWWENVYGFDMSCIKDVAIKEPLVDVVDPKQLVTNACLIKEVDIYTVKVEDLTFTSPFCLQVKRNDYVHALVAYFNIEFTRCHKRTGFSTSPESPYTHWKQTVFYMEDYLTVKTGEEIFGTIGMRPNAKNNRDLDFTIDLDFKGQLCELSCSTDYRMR

[12] = target: Protein arginine N-methyltransferase 6 (Homo sapiens) (UniProt Q96LA8); experiment: Inhibition of PRMT6 (unknown origin) at 1 to 50 uM by scintillation proximity assay
Chain of Protein arginine N-methyltransferase 6 (Homo sapiens) (Q96LA8 whole entry, looked up): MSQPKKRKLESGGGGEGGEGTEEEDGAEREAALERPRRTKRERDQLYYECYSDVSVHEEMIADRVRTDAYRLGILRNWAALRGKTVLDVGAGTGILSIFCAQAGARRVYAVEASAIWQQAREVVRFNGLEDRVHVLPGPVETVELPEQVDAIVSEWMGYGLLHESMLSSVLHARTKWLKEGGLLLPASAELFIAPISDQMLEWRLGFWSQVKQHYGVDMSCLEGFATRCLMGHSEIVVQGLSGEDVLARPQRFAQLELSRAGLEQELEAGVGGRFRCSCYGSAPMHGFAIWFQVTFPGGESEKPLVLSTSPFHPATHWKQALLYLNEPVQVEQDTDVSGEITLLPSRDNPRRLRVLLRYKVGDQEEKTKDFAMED

[13] = target: Histone-lysine N-methyltransferase SETD2 (Homo sapiens) (UniProt Q9BYW2); experiment: Inhibition of SETD2 (unknown origin) at 1 to 50 uM by scintillation proximity assay
[14] = target: Histone-lysine N-methyltransferase EZH2 (Homo sapiens) (UniProt Q15910); experiment: Inhibition of EZH2 (unknown origin) at 1 to 50 uM by scintillation proximity assay
Chain of Histone-lysine N-methyltransferase EZH2 (Homo sapiens) (Q15910 whole entry, looked up): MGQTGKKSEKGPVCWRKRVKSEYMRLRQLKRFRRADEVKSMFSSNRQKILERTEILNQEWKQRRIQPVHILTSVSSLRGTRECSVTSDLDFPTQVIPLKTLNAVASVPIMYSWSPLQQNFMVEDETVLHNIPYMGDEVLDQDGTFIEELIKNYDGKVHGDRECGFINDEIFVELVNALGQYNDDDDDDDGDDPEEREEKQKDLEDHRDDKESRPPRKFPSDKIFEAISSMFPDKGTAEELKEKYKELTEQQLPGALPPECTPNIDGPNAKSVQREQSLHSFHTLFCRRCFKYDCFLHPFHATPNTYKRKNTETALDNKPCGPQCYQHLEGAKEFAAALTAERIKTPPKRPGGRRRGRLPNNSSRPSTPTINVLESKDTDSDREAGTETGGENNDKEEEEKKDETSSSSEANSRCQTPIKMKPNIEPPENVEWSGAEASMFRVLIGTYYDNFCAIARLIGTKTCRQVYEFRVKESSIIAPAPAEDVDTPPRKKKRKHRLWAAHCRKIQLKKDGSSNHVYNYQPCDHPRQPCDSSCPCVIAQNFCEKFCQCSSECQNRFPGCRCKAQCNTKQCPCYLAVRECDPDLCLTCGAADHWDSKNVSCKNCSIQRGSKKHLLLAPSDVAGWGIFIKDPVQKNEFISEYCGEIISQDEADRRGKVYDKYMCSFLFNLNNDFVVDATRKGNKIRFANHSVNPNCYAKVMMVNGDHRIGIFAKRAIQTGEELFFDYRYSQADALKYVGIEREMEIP

[15] = target: Histone-lysine N-methyltransferase KMT5B (Homo sapiens) (UniProt Q4FZB7); experiment: Inhibition of SUV420H1 (unknown origin) at 1 to 50 uM by scintillation proximity assay
[16] = target: Histone-lysine N-methyltransferase KMT5C (Homo sapiens) (UniProt Q86Y97); experiment: Inhibition of SUV420H2 (unknown origin) at 1 to 50 uM by scintillation proximity assay
[17] = target: DNMT3A2/3L complex (Homo sapiens) (UniProt Q9Y6K1+Q9UJW3); experiment: Inhibition of DNMT3A/3L (unknown origin) at 1 to 50 uM by TCA precipitation assay; assay type: protein-complex assay
Chain of DNMT3A2/3L complex (Homo sapiens) (Q9UJW3 whole entry, looked up): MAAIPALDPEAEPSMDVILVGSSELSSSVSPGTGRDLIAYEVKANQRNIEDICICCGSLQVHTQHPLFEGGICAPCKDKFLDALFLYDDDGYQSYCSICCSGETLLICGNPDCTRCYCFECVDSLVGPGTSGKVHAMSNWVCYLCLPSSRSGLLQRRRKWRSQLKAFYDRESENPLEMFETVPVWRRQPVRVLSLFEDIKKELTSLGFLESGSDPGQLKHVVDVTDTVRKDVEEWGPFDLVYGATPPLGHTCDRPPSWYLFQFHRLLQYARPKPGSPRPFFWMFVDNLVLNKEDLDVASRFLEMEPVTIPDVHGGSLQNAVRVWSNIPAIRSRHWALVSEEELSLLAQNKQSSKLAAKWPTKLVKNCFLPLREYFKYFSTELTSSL
Chain of DNMT3A2/3L complex (Homo sapiens) (Q9Y6K1 whole entry, looked up): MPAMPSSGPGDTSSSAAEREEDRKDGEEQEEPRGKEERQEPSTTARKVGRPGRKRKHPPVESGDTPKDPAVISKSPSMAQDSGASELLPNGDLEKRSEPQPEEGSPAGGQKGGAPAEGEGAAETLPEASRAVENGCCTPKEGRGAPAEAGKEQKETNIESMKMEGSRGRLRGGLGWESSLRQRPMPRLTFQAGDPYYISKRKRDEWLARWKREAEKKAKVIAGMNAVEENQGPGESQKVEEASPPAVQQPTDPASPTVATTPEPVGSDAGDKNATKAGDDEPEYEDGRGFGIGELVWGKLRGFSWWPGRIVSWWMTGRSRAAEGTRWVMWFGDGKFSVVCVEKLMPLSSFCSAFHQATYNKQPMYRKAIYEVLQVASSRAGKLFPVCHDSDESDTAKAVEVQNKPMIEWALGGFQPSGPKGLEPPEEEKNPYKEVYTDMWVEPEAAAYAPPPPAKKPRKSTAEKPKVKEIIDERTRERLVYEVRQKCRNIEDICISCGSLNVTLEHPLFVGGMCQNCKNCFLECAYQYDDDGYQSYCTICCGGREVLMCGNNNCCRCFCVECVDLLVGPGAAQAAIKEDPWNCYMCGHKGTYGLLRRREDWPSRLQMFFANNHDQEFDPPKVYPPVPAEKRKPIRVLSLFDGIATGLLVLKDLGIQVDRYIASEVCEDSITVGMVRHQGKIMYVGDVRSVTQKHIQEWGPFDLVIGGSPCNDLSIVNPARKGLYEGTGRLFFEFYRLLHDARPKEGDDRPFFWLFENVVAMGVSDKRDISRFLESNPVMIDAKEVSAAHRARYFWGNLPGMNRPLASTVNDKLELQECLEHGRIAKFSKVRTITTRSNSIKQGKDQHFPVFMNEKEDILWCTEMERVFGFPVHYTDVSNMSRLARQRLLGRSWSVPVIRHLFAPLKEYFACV

[18] = target: DNMT3B-DNMT3L complex (Homo sapiens) (UniProt Q9UBC3+Q9UJW3); experiment: Inhibition of DNMT3B/3L (unknown origin) at 1 to 50 uM by TCA precipitation assay; assay type: protein-complex assay
Chain of DNMT3B-DNMT3L complex (Homo sapiens) (Q9UJW3 whole entry, looked up, other chains not shown): as the sequence (Q9UJW3 whole entry, looked up) above

[19] = target: Histone-lysine N-methyltransferase, H3 lysine-79 specific (Homo sapiens) (UniProt Q8TEK3); experiment: Inhibition of DOT1L (unknown origin) at 1 to 50 uM by TCA precipitation assay
[20] = target: Histone-lysine N-methyltransferase, H3 lysine-36 specific (Homo sapiens) (UniProt Q96L73); experiment: Inhibition of NSD1 (unknown origin) at 1 to 50 uM by TCA precipitation assay
KYSE-150 cell line = experiment: Potentiation of doxorubicin-induced apoptosis in human KYSE-150 cells assessed as caspase 3/7 activation up to 20 uM after 2 days by […]; assay type: functional, cell-based
U2OS [21] = experiment: Induction of apoptosis in human U2OS cells assessed as caspase 3/7 activation up to 20 uM after 2 days by […]; assay type: functional, cell-based
U2OS [22] = experiment: Potentiation of doxorubicin-induced apoptosis in human U2OS cells assessed as caspase 3/7 activation up to 20 uM after 2 days by […]; assay type: functional, cell-based
A2780 = experiment: Potentiation of doxorubicin-induced apoptosis in human A2780 cells assessed as caspase 3/7 activation up to 20 uM after 2 days by […]; assay type: functional, cell-based
KYSE-150 = experiment: Antitumor activity against human KYSE-150 cells xenografted in BALB/c mouse assessed as reduction in tumor area at 500 mg/kg, po administered qd in presence of doxorubicin relative to control; assay type: functional, organism-based
Outline: (§1)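 Mice carrying subcutaneous KYSE-150 xenografts; dosing began day 4 after inoculation. Arms: vehicle (Solutol/ethanol/water 1:1:8 iv qd, plus saline iv once at day 4), inhibitor 500 mg/kg po qd, doxorubicin 10 mg/kg iv once at day 4, or the combination. Tumor area tracked (mean ± SEM); final tumor weight gives T/C; Dunn's method versus vehicle.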

[23] = Antitumor activity against human KYSE-150 cells xenografted in BALB/c mouse assessed as tumor growth relative to control at 500 mg/kg, po administered qd in presence of doxorubicin; assay type: functional; outline: as §1
Mus musculus [24] = experiment: In vivo inhibition of SMYD2 expressed in human KYSE-150 cells xenografted in BALB/c nude mouse assessed as suppression of AHNAK methylation at 30 mg/kg, po administered qd for 3 days by dot-blot analysis relative to untreated control; assay type: functional
Outline: (§2)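 Mice with subcutaneous KYSE-150 tumor xenografts dosed orally once daily for 3 days (vehicle PEG 400/water 8:2), n = 12 per group; tumors then harvested and AHNAK methylation measured ex vivo by dot blot with SY46 antibody; group means ± SD, Student's t test versus vehicle.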

Mus musculus [25] = experiment: In vivo inhibition of SMYD2 expressed in human KYSE-150 cells xenografted in BALB/c nude mouse assessed as suppression of AHNAK methylation at 100 mg/kg, po administered qd for 3 days by dot-blot analysis relative to untreated control; assay type: functional; outline: as §2
Mus musculus [26] = experiment: Toxicity in human KYSE-150 cells xenografted BALB/c mouse assessed as body weight loss at 500 mg/kg, po administered qd in presence of doxorubicin relative to control; assay type: organism-based; conditions: in vivo
Outline: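 Mice bore subcutaneous KYSE-150-derived tumor xenografts; dosing began day 4 after inoculation. Groups: vehicle (Solutol/ethanol/water 1:1:8 iv qd plus saline iv at day 4); compound 500 mg/kg po qd; doxorubicin 10 mg/kg iv once at day 4; combination. Treatment-related body weight loss was recorded.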

[27] = target: T1, N-lysine methyltransferase SMYD2; conditions: KYSE-150, 0.5 to 10 uM
Mus musculus [28] = experiment: Time>IC50 for cellular methylation in mouse at 10 to 100 mg/kg, po qd

CCN(C(=O)CO)[C@H]1CN(/C(=N\C#N)Nc2cccc(OC(F)F)c2)N=C1c1ccc(Cl)c(Cl)c1 showed a solubility [1] of 20 mg/L (≈ 38.1 µM), a bioavailability [2] of 24% and a deltaTm [3] of 7.1 K. The clearance [4] was 26.7 mL/min/kg, the bioavailability [5] was 24% and the inhibition [6] was “inactive”. For the same compound, the inhibition [7] was “inactive”, the inhibition [8] was “inactive” and the inhibition [9] was “inactive”. For the same compound, the inhibition [10] was “inactive”, the inhibition [11] was “inactive” and the inhibition [12] was “inactive”. For the same compound, the inhibition [13] was “inactive”, the inhibition [14] was “inactive” and the inhibition [15] was “inactive”. For the same compound, the inhibition [16] was “inactive”, the inhibition [17] was “inactive” and the inhibition [18] was “inactive”. The inhibition [19] was “inactive”, the inhibition [20] was “inactive” and the Activity (KYSE-150 cell line) was “Active”. The Activity (U2OS [21]) was “inactive”, the Activity (U2OS [22]) was “Active” and the Activity (A2780) was “Active”. The Activity (KYSE-150) was “Active”, the T/C [23] was 0.46 and the T/C (Mus musculus [24]) was 0.71. For the same compound, the T/C (Mus musculus [25]) was 0.43, the Activity (Mus musculus [26]) was “Non-toxic” and the inhibition [27] was “Active”. It also gave a Time (Mus musculus [28]) of 9 h.
